Measured values taken from ChEMBL document CHEMBL1833876 (J Med Chem, 2011).
pIC50: −log10 of the molar value. The source made the active and inactive calls. No cut-off for these calls is given here.

How the values were obtained:
[1] = target: T1, Proton-coupled folate transporter (Homo sapiens) (UniProt Q96NT5); experiment: Inhibition of human PCFT-mediated [3H]MTX uptake expressed in chinese hamster R2 cells at pH 5.5 by dixon plot analysis relative to PMX; type: cell-based; settings: concentration not given here
T1 sequence (whole entry): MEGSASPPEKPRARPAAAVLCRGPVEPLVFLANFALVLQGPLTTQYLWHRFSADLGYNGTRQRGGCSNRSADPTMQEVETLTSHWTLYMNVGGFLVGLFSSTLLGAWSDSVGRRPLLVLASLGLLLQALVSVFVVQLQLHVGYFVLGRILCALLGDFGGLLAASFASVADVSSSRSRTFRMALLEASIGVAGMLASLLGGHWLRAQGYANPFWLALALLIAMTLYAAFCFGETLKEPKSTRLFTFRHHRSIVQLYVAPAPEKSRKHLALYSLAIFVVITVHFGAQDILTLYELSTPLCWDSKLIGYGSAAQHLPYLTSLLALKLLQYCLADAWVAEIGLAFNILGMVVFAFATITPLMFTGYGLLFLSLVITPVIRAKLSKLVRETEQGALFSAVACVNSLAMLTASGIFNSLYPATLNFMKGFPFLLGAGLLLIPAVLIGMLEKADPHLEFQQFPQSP

IGROV-1 [2] = experiment: Antitumor activity against human IGROV1 cells expressing human RFC, FRalpha and PCFT xenografted in SCID mouse assessed as tumor growth inhibition at 25 mg/kg, iv administered on days 3, 7, […], […], and […] postimplantation; type: functional
[3] = target: T1, Proton-coupled folate transporter (Homo sapiens); experiment: Inhibition of human PCFT-mediated [3H]MTX uptake expressed in chinese hamster R2 cells at pH 6.8 […] relative to PMX; type: cell-based; settings: concentration not given here
IGROV-1 [4] = experiment: Antiproliferative activity against human IGROV1 cells expressing human RFC, FRalpha and PCFT assessed as reduction of viable cells after 96 hrs in the presence of 200 nM folic acid; type: functional, cell-based; settings: IGROV-1, 96 h
How it was run: (§1)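 Same 96 h CellTiter-blue proliferation set-up in folate-free RPMI/10% dFBS with 2 nM leucovorin. Run in parallel incubations that included 200 nM folic acid alongside the antifolate, to establish FR-dependent uptake.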

R2 [5] = experiment: Antiproliferative activity against chinese hamster R2 cells expressing human PCFT assessed as growth inhibition in the presence of 60 uM adenosine; type: functional, cell-based; settings: Cricetulus griseus
How it was run: (§2)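 R2/hPCFT4 cells were grown in folate-free RPMI with 25 nM leucovorin and 10% dFBS and exposed to antifolate for up to 96 h. Rescue co-incubations used thymidine (10 µM), adenosine (60 µM) and AICA (320 µM), alone or combined. Viability was read by CellTiter-blue.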

[6] = Inhibition of GARFTase in chinese hamster R2 cells expressing human PCFT assessed as incorporation of [14C]glycine into [14C]formyl GAR in the presence of 4 uM azaserine; type: cell-based, Cricetulus griseus
Mus musculus [7] = experiment: Toxicity in human IGROV1 cells expressing human RFC, FRalpha and PCFT xenografted SCID mouse assessed as weight loss at 25 mg/kg, iv administered on days 3, 7, 11, 15, and 19 postimplantation measured on day 8 post last treatment; type: organism-based, IGROV-1; set-up: dose 25 mg/kg, route intravenous; settings: in vivo
How it was run: (§3)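 Female ICR SCID mice (10 weeks old) were fed a folate-deficient or folate-replete diet from 24 days before implant. IGROV1 tumor fragments (30–60 mg) were implanted bilaterally s.c. by trocar, and mice were randomized. Dosing was i.v. on a Q4dx5 schedule (days 3, 7, 11, 15, 19). Mice were weighed daily to track weight-loss nadir and recovery.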

Mus musculus [8] = experiment: Toxicity in human IGROV1 cells expressing human RFC, FRalpha and PCFT xenografted SCID mouse assessed as reversible weight loss at 25 to 40 mg/kg, iv administered on days 3, 7, 11, 15, and 19 postimplantation; type: organism-based, IGROV-1; set-up: dose 25-40 mg/kg, route intravenous; settings: in vivo
How it was run: (§4)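 Female ICR SCID mice, 10 weeks old, on a folate-deficient diet from 24 days before implant. Bilateral subcutaneous IGROV1 tumour fragments (30–60 mg, by trocar); mice pooled, then randomised. IV dosing on days 3, 7, 11, 15 and 19. Mice weighed daily; tumours measured by caliper 2–3 times weekly; mice sacrificed at 1500 mg tumour burden. Weight-loss nadir and recovery recorded.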

Mus musculus [9] = experiment: Toxicity in human IGROV1 cells expressing human RFC, FRalpha and PCFT xenografted SCID mouse assessed as mortality at 25 to 40 mg/kg, iv administered on days 3, 7, […], […], and […] postimplantation; type: organism-based, IGROV-1; settings: in vivo
R2 [10] = experiment: Antiproliferative activity against chinese hamster R2 cells assessed as reduction of viable cells after 96 hrs; settings: Cricetulus griseus, R2, 96 h
Mus musculus [11] = experiment: Toxicity in human IGROV1 cells expressing human RFC, FRalpha and PCFT xenografted SCID mouse assessed as weight loss at 25 mg/kg, iv administered on days 3, 7, 11, 15, and 19 postimplantation measured on day 13; type: organism-based, IGROV-1; set-up: dose 25 mg/kg, route intravenous; settings: in vivo; how it was run: as §4
IGROV-1 [12] = experiment: Antitumor activity against human IGROV1 cells expressing human RFC, FRalpha and PCFT xenografted in standard folate diet fed SCID mouse assessed as tumor growth inhibition at 25 to 40 mg/kg, iv administered on days 3, 7, […], […], and […] postimplantation; type: functional; settings: dose mg/kg 25-40
[13] = Antiproliferative activity against chinese hamster PC43-10 expressing human RFC assessed as reduction of viable cells after 96 hrs; type: functional; settings: Cricetulus griseus, PC43-10, 96 h
[14] = Antiproliferative activity against chinese hamster R2(VC) cells assessed as reduction of viable cells after 96 hrs; settings: Cricetulus griseus
IGROV-1 [15] = experiment: Antitumor activity against human IGROV1 cells expressing human RFC, FRalpha and PCFT xenografted in SCID mouse assessed as tumor growth inhibition at 40 mg/kg, iv administered on days 3, 7, […], […], and […] postimplantation; type: functional
KB [16] = experiment: Antiproliferative activity against human KB cells expressing human RFC, FRalpha and PCFT assessed as reduction of viable cells after 96 hrs; type: functional, cell-based
Mus musculus [17] = experiment: Toxicity in human IGROV1 cells expressing human RFC, FRalpha and PCFT xenografted SCID mouse assessed as weight loss at 40 mg/kg, iv administered on days 3, 7, 11, 15, and 19 postimplantation measured on day 10 post last treatment; settings: in vivo
R2 [18] = experiment: Decrease in intracellular ATP concentration in chinese hamster R2 cells expressing human PCFT at 1 uM after 24 hrs by HPLC relative to control at pH 6.8; type: functional, Cricetulus griseus; set-up: scale not given: the % may be the effect or the level left
How it was run: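 R2/hPCFT4 CHO cells seeded in folate-free RPMI 1640 with 10% dialysed FBS and 25 nM leucovorin (pH 7.2). After 24 h, switched to the same medium buffered to pH 6.8 with 25 mM PIPES/25 mM HEPES. Drug at 1 µM, or vehicle (0.5% DMSO or H2O), for 24 h. Nucleotides extracted; ATP quantified by HPLC against vehicle control.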

IGROV-1 [19] = experiment: Antiproliferative activity against human IGROV1 cells expressing human RFC, FRalpha and PCFT assessed as reduction of viable cells after 96 hrs; type: functional, cell-based; settings: IGROV-1, 96 h
KB [20] = experiment: Antiproliferative activity against human KB cells expressing human RFC, FRalpha and PCFT assessed as reduction of viable cells after 96 hrs in the presence of 200 nM folic acid; type: functional, cell-based; how it was run: as §1
R2 [21] = experiment: Antiproliferative activity against chinese hamster R2 cells expressing human PCFT assessed as growth inhibition in the presence of 320 uM AICA; type: functional, cell-based; settings: Cricetulus griseus; how it was run: as §2
[22] = Antiproliferative activity against chinese hamster RT16 cells expressing human FRalpha assessed as reduction of viable cells after 96 hrs in the presence of 200 nM folic acid; type: functional, cell-based; settings: Cricetulus griseus, RT16, 96 h; how it was run: as §1
Mus musculus [23] = experiment: Toxicity in human IGROV1 cells expressing human RFC, FRalpha and PCFT xenografted SCID mouse assessed as weight loss at 25 mg/kg, iv administered on days 3, 7, 11, 15, and 19 postimplantation measured on day 27 post last treatment; type: organism-based, IGROV-1; set-up: dose 25 mg/kg, route intravenous; settings: in vivo; how it was run: as §3
R2 [24] = experiment: Antiproliferative activity against chinese hamster R2 cells expressing human PCFT assessed as inhibition of colony formation after 10 to 14 days; type: functional, cell-based, Cricetulus griseus
Mus musculus [25] = experiment: Toxicity in human IGROV1 cells expressing human RFC, FRalpha and PCFT xenografted SCID mouse assessed as weight loss at 40 mg/kg, iv administered on days 3, 7, 11, 15, and 19 postimplantation measured on day 21; type: organism-based, IGROV-1; set-up: dose 40 mg/kg, route intravenous; settings: in vivo; how it was run: as §4

Work on `Nc1nc2[nH]c(CCCc3ccc(C(=O)N[C@@H](CCC(=O)O)C(=O)O)s3)cc2c(=O)[nH]1` yielded an inhibition [1] of 35%, a T/C (IGROV-1 [2]) of 16% and an inhibition [3] of 18%. For the same compound, the pIC50 (IGROV-1 [4]) was less than 6.00, the Activity (R2 [5]) was “inactive” and the pIC50 [6] was 9.16. For the same compound, the Activity (Mus musculus [7]) was “Non-toxic”, the Activity (Mus musculus [8]) was 2.7% and the Activity (Mus musculus [9]) was “Non-toxic”. The pIC50 (R2 [10]) was 6.56, the Activity (Mus musculus [11]) was 6.3% and the T/C (IGROV-1 [12]) was 67%. For the same compound, the pIC50 [13] was 7.00, the pIC50 [14] was 6.54 and the T/C (IGROV-1 [15]) was 14%. The pIC50 (KB [16]) was 9.59, the Activity (Mus musculus [17]) was “Non-toxic” and the Activity (R2 [18]) was 90%. The pIC50 (IGROV-1 [19]) was 9.26, the pIC50 (KB [20]) was less than 6.00 and the Activity (R2 [21]) was “inactive”. The pIC50 [22] was less than 6.00, the Activity (Mus musculus [23]) was “Non-toxic” and the pIC50 (R2 [24]) was 8.85. It also gave an Activity (Mus musculus [25]) of 9.4%.
